According to ChEMBL document CHEMBL4706499, “PTG-0861: A novel HDAC6-selective inhibitor as a therapeutic strategy in acute myeloid leukaemia” (Eur J Med Chem, 2020):
The source made the active and inactive calls. No cut-off for these calls is given here.

Columns and labels:
Histone deacetylase 1 = Histone deacetylase 1 (Homo sapiens, UniProt Q13547); test: Inhibition of recombinant full length human HDAC1 expressed in SF9 baculovirus using FAM- labelled acetylated peptide as substrate measured by Electrophoretic mobility shift assay
Sequence of Histone deacetylase 1 (Q13547 whole entry): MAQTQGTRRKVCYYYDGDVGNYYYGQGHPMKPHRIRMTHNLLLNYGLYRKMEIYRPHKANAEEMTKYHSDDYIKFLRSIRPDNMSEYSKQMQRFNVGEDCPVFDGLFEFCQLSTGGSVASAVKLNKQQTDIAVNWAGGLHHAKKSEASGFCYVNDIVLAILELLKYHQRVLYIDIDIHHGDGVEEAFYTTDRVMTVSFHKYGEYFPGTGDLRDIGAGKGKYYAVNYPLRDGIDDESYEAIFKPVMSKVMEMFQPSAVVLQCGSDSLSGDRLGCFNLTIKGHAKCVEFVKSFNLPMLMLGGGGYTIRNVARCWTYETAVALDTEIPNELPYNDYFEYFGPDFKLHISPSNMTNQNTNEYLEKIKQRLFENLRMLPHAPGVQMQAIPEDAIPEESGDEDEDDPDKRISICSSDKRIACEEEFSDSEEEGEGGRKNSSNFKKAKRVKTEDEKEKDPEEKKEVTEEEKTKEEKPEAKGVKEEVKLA

Histone deacetylase 7 = biological target: T1, Histone deacetylase 7 (Homo sapiens, UniProt Q8WUI4); test: Inhibition of recombinant full length human HDAC7 expressed in SF9 baculovirus using FAM- labelled acetylated peptide as substrate measured by Electrophoretic mobility shift assay
T1 sequence (Q8WUI4 whole entry): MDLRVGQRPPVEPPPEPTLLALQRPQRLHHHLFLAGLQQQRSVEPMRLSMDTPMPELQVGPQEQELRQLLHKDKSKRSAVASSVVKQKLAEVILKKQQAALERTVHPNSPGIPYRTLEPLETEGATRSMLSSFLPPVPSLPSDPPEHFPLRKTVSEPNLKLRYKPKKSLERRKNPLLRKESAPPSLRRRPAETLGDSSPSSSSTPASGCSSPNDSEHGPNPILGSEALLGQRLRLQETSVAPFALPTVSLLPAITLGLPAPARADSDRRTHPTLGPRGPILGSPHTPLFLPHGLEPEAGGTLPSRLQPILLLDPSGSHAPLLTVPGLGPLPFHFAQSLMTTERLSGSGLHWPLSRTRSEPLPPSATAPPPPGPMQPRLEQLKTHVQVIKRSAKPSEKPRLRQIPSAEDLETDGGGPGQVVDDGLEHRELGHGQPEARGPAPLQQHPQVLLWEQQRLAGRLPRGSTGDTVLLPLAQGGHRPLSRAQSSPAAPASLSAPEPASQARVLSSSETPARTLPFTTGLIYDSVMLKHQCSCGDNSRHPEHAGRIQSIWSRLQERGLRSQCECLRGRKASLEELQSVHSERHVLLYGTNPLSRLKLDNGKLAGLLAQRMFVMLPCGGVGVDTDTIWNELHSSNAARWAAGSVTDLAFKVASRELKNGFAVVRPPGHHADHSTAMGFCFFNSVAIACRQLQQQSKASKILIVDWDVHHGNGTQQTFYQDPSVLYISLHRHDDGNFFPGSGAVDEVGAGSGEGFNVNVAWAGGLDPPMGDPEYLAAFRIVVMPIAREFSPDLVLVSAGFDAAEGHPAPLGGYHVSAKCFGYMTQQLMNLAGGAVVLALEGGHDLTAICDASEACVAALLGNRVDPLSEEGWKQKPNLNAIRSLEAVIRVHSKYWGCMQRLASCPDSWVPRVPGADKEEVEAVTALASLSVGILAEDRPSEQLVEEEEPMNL

[1] = biological target: T2, Protein deacetylase HDAC6 (Homo sapiens) (UniProt Q9UBN7); test: Inhibition of HDAC6 in human MV4-11 cells assessed as increase in acetylation of alpha tubulin at 0.5 uM measured after 6 hrs by Western blot assay relative to histone H3 acetylation; format: cell-based
T2 sequence (whole entry): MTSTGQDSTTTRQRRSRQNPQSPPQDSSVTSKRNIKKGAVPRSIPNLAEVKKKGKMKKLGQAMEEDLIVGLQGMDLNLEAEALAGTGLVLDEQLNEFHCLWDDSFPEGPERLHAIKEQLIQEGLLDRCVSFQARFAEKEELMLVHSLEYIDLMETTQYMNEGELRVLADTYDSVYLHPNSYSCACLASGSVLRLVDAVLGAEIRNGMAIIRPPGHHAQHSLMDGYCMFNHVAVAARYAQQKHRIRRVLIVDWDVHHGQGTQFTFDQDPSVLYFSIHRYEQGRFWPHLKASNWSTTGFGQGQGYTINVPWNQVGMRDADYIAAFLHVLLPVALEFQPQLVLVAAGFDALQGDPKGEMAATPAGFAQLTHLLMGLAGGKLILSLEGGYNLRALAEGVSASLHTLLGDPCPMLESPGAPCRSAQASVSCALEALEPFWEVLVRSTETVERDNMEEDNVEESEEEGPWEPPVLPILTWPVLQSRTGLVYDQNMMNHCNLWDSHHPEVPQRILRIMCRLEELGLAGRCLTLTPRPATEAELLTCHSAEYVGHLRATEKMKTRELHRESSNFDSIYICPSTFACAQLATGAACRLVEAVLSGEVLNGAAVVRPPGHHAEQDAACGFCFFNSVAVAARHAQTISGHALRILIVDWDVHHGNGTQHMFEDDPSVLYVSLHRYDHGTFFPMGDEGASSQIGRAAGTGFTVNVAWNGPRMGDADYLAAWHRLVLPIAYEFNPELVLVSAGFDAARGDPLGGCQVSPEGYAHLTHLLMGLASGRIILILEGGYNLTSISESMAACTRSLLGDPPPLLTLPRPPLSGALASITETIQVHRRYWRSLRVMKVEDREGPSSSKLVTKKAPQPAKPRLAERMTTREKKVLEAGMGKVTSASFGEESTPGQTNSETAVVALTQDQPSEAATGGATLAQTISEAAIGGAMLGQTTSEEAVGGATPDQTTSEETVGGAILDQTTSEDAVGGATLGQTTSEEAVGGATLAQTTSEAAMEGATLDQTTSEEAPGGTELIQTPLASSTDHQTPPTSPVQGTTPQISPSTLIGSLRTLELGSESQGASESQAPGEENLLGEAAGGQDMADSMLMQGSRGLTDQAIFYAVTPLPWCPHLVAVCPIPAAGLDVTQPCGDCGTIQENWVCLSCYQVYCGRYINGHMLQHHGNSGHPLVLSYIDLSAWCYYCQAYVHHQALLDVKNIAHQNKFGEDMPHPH
Procedure, shortened: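 MV4-11 cells were exposed to a range of concentrations for 6 h. Protein extracts were run on SDS-PAGE and immunoblotted for acetylated α-tubulin, acetylated histone H3 and acetylated histone H4, with HSC70 as the loading reference. A representative blot of three independent experiments is shown.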

[2] = biological target: T3, Protein deacetylase HDAC6 (Homo sapiens, UniProt Q9UBN7); test: Inhibition of HDAC6 in human HeLa cells assessed by deacetylation measured after 15 mins by ELISA; format: cell-based
T3 sequence (Q9UBN7 whole entry): T2 sequence (whole entry)
Procedure, shortened: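 ELISA activity assay using HeLa-derived active HDAC6 coated on plates. A range of inhibitor concentrations was incubated with the enzyme, and deacetylation activity was monitored over time, with a 0.25 h read. The IC50 was taken from the inhibition profile.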

MV4-11 [3] = test: Induction of apoptosis in human MV4-11 cells assessed as early apoptotic cells at 4 microM measured after 18 hrs by Annexin V/Propidium iodide stain based Flow cytometry assay (reference value: 1.7%); format: functional
MV4-11 [4] = test: Induction of apoptosis in human MV4-11 cells assessed as early apoptotic cells at 1 microM measured after 18 hrs by Annexin V/Propidium iodide stain based Flow cytometry assay (reference value: 1.7%); format: functional
MM1.S = test: Cytotoxicity against human MM1.S cells measured after 72 hrs by spectrophotometer method; format: functional, cell-based
[5] = Glutathione reactivity at pH 7.4 assessed as compound remaining measured by LC-MS/MS method; format: physicochemical
[6] = Glutathione reactivity at pH 7.4 assessed as compound remaining measured after 60 mins by LC-MS/MS method; format: physicochemical; details: glutathione solution, read-out: Stabilty
[7] = Efflux ratio of apparent permeability in human Caco2 cells measured after 2 hrs by LC-MS/MS method; format: ADME, cell-based; details: Caco-2
Procedure, shortened: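 Bidirectional Caco-2 permeability was measured as Papp in the apical-to-basolateral and basolateral-to-apical directions. The efflux ratio was calculated from the two directional Papp values.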

O=C(NO)c1ccc(CNC(=O)c2c(F)c(F)c(F)c(F)c2F)cc1
IC50 (Histone deacetylase 1): > 1 µM
IC50 (Histone deacetylase 7): > 1 µM
inhibition [1]: Active
IC50 [2]: 0.59 µM
Activity (MV4-11 [3]): 18%
Activity (MV4-11 [4]): 4.27%
IC50 (MM1.S): 1.9 µM
Stabilty [5]: 100%
remaining at 1 h [6]: 98%
efflux ratio at 2 h [7]: 0.71
